Experiments:
[1] = target: T1, Transient receptor potential cation channel subfamily V member 1 (Homo sapiens, UniProt Q8NER1); test: Antagonist activity in pH 5.5-induced FLIPR assays in HEK293 cells expressing human TRPV1; format: functional, cell-based
In short: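 Human TRPV1-expressing HEK293 line stimulated by low pH (pH 5.5) as agonist; antagonism measured as inhibition of calcium influx by FLIPR. IC50 reported as mean ± SEM from at least three determinations.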

[2] = target: T1, Transient receptor potential cation channel subfamily V member 1; test: Antagonist activity in capsaicin-induced FLIPR assays in HEK293 cells expressing human TRPV1; format: functional, cell-based
In short: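 HEK293 cells stably expressing human TRPV1; channel activated with 100 nM capsaicin and block of the calcium influx read on a fluorometric imaging plate reader (FLIPR). IC50 given as mean ± SEM of at least three determinations.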

[3] = Bioavailability in rat at single dose of 30 mg/kg orally; conditions: in vivo, oral
[4] = Volume distribution in rat at single dose of 3 mg/kg intravenously; format: ADME, organism-based; parameters: dose 3 mg/kg, route intravenous; conditions: in vivo, iv
In short: (§1)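 Rat pharmacokinetics: systemic exposure estimated after a single 3 mg/kg intravenous dose and, separately, a single 30 mg/kg oral dose. Parameters derived include Vd, CL, terminal t1/2, Tmax, Cmax and oral bioavailability (F%).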

[5] = Terminal half life value in rat at single dose of 3 mg/kg intravenously; format: ADME, organism-based; parameters: dose 3 mg/kg, route intravenous; conditions: in vivo, iv; in short: as §1
[6] = Terminal half life value in rat at single dose of 3 mg/kg iv dose; conditions: in vivo
[7] = Clearance value in rat at single dose of 3 mg/kg intravenously; format: ADME, organism-based; parameters: dose 3 mg/kg, route intravenous; conditions: in vivo, iv; in short: as §1
[8] = Cmax value in rat at single dose of 30 mg/kg oral dose; format: ADME, organism-based; parameters: dose 30 mg/kg, route oral; conditions: in vivo; in short: as §1
[9] = Clearance value in rat at single dose of 3 mg/kg iv dose; conditions: in vivo
[10] = Bioavailability in rat (single dose 30 mg/kg p.o.); format: ADME, organism-based; conditions: in vivo, po; in short: as §1
[11] = Time taken for cmax value in rat at single dose of 30 mg/kg oral dose; format: ADME, organism-based; parameters: dose 30 mg/kg, route oral; conditions: in vivo; in short: as §1

T1 sequence (Q8NER1 whole entry): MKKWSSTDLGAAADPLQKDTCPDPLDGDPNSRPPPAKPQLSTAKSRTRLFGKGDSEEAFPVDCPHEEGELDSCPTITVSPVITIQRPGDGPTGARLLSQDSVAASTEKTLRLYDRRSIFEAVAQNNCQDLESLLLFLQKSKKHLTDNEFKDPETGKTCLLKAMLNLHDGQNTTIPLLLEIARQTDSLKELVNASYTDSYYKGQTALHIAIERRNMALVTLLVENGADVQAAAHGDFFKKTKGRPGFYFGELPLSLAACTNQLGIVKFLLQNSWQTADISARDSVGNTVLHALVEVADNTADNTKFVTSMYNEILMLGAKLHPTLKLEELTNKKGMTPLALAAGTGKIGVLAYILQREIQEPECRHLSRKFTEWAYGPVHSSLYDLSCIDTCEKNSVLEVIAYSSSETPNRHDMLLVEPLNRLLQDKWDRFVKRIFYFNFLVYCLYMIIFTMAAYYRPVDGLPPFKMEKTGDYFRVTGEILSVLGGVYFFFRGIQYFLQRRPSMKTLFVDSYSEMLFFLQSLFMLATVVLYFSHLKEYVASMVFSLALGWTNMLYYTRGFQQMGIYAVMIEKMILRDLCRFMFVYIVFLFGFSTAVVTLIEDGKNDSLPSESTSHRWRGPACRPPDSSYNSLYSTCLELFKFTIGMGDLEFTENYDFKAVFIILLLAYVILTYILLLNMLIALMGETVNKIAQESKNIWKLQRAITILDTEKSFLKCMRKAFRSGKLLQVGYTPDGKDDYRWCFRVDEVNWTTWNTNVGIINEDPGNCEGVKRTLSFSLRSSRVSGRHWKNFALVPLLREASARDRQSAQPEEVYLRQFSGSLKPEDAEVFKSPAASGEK

IC50 [1] [nM] | IC50 [2] [nM] | SMILES | further results
> 10000 | 2140 | CC(C)(C)c1ccc2oc(N3CCN(c4ncccc4Cl)CC3)nc2c1 | –
1410 | – | C[C@@H]1CN(c2ncccc2Cl)CCN1c1nc2cc(C(C)(C)C)ccc2o1 | –
> 10000 | 776 | C[C@@H]1CN(c2nsnc2Cl)CCN1c1nc2ccc(C(C)(C)C)cc2[nH]1 | –
10000 | 113 | Cc1cc2nc(N3CCN(c4ncccc4Cl)C[C@H]3C)[nH]c2cc1C | –
> 25000 | 5450 | Cc1cc2nc(N3CCN(c4ncccc4Cl)CC3)n(C)c2cc1C | –
1690 | 136 | CC(C)(C)c1ccc2nc(N3CCN(c4ncccc4Cl)CC3)[nH]c2c1 | –
– | 665 | COc1ccc2nc(N3CCN(c4ncccc4Cl)C[C@H]3C)[nH]c2c1 | –
597 | – | Cc1cccnc1N1CCN(c2nc3ccc(C(C)(C)C)cc3[nH]2)[C@H](C)C1 | –

The next lines start with the molecule.

SMILES | IC50 [1] [nM] | IC50 [2] [nM] | further results
C[C@@H]1CN(c2ncccc2Cl)CCN1c1nc2ccc(Cl)cc2[nH]1 | – | 325 | –
Cc1cc2nc(N3CCN(c4ncccc4Cl)C[C@@H]3C)[nH]c2cc1C | > 25000 | 5770 | –
C[C@@H]1CN(c2ncccc2Cl)CCN1c1nc2ccc(C(C)(C)C)cc2[nH]1 | 104 | 90.4 | bioavailability [3]: 19.7%; Vd [4]: 6.87 L/kg; half-life [5]: 35.4 min; half-life [6]: 36 min; clearance [7]: 134 mL/min/kg; Cmax [8]: 300 ng/mL; clearance [9]: 133 mL/min/kg; bioavailability [10]: 19.7%; Tmax [11]: 180 min
C[C@@H]1CN(c2ncccc2C(F)(F)F)CCN1c1nc2ccc(C(C)(C)C)cc2[nH]1 | 1780 | 32.4 | –
CC(C)(C)c1ccc(NC(=O)N2CCN(c3ncccc3Cl)CC2)cc1 | – | – | bioavailability [10]: 15%
C[C@H]1CN(c2ncccc2Cl)CCN1c1nc2ccc(C(C)(C)C)cc2[nH]1 | 3610 | 948 | –
